Legend:
Aminopeptidase N = Aminopeptidase N (Homo sapiens, UniProt P15144); assay: Inhibition of APN by spectrophotometric assay
Procedure, shortened: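 Enzyme and compound preincubated 30 min at 37 °C in 50 mM sodium phosphate buffer, pH 7.2. L-leucine p-nitroanilide substrate was then added for a further 60 min at 37 °C, and absorbance was read at 405 nm. The no-compound well was taken as 100% and the enzyme-only well as blank. Inhibition % = (OD100% − ODcompound)/(OD100% − ODblank) × 100.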

[1] = molecular target: 72 kDa type IV collagenase (Homo sapiens, UniProt P08253); assay: Inhibition of MMP2 by microtiter plate fluorimetric assay; conditions: in the assay text read “spectrophotometric” for “fluorimetric”
Procedure, shortened: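 Enzyme and compound preincubated 30 min at 37 °C in 50 mM sodium borate buffer, pH 8.5. Substrate was added for a further 60 min at 37 °C, then 0.03% picrylsulfonic acid for 20 min at room temperature. Absorbance was read at 450 nm. The no-compound well was taken as 100% and the enzyme-only well as blank. Inhibition % = (OD100% − ODcompound)/(OD100% − ODblank) × 100.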

Sequence of 72 kDa type IV collagenase (P08253 whole entry): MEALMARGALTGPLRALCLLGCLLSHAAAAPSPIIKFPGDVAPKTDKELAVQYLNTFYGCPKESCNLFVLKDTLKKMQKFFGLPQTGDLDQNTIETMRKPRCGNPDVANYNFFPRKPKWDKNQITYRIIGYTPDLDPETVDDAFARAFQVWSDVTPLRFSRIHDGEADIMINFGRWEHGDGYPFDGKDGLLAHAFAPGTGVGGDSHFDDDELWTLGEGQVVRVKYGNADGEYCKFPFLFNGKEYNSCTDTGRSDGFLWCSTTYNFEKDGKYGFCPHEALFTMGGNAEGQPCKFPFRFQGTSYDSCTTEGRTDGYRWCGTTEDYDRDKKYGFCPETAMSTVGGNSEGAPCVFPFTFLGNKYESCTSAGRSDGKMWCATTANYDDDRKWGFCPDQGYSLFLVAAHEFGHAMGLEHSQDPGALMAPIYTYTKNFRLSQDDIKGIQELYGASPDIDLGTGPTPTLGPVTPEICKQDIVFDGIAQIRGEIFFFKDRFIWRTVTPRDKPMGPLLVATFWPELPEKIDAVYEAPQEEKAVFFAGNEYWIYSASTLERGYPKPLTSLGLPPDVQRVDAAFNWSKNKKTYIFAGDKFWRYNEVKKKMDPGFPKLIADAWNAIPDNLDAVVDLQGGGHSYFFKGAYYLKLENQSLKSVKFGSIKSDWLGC
Sequence of Aminopeptidase N (P15144 whole entry): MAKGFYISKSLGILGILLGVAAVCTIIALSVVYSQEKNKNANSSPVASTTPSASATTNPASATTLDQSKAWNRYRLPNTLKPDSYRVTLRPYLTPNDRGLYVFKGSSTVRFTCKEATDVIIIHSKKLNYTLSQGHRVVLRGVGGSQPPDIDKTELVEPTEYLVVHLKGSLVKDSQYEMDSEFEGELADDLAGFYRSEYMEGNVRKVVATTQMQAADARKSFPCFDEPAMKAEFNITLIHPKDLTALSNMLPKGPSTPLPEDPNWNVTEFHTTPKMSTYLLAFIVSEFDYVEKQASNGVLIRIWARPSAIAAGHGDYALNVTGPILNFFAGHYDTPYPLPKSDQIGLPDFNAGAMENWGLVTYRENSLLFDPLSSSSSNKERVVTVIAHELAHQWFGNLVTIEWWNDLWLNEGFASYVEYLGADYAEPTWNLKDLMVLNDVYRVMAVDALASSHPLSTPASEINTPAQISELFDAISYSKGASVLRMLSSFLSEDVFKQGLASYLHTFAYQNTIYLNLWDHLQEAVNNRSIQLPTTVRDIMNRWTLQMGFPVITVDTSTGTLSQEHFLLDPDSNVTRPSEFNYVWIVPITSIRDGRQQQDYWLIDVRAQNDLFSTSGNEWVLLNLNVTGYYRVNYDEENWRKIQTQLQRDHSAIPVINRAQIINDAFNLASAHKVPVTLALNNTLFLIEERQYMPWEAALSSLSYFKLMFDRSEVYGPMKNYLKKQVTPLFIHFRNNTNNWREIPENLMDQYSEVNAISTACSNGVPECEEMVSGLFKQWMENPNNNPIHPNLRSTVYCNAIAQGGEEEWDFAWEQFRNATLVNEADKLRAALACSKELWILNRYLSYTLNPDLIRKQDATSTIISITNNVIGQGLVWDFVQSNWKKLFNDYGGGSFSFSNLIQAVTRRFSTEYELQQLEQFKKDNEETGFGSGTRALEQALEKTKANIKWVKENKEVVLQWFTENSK

| IC50 (Aminopeptidase N) [µM] | IC50 [1] [µM] | SMILES |
| --- | --- | --- |
| 53.6 | 5.2 | COC(=O)[C@@H]1C[C@@H](OC(=O)c2ccccc2)CN1S(C)(=O)=O |
| 26.3 | 0.02 | CS(=O)(=O)N1C[C@H](O)C[C@H]1C(=O)NO |
| 36.4 | 2.7 | COC(=O)[C@@H]1C[C@@H](OC(=O)c2ccc(Cl)cc2)CN1S(=O)(=O)c1ccccc1 |
| 21.7 | 0.002 | Cc1ccc(S(=O)(=O)N2C[C@H](O)C[C@H]2C(=O)NO)cc1 |
| 24.8 | 3.2 | COC(=O)[C@@H]1C[C@@H](OC(=O)c2ccccc2)CN1S(=O)(=O)c1ccc(C)cc1 |
| 74.6 | 0.05 | COC(=O)[C@@H]1C[C@@H](OS(=O)(=O)c2ccccc2)CN1S(=O)(=O)c1ccc(C)cc1 |
| 33.5 | 0.004 | O=C(NO)[C@@H]1C[C@@H](O)CN1S(=O)(=O)c1ccccc1 |
| 114 | 0.5 | COC(=O)[C@@H]1C[C@@H](OC(=O)/C=C/c2ccccc2)CN1S(C)(=O)=O |
| 51.2 | 2.2 | COC(=O)[C@@H]1C[C@@H](OC(=O)c2ccc(Cl)cc2)CN1S(=O)(=O)c1ccc(C)cc1 |
| 68.9 | 0.2 | COC(=O)[C@@H]1C[C@@H](OS(=O)(=O)c2ccc(C)cc2)CN1S(C)(=O)=O |
| 101 | 0.007 | COC(=O)[C@@H]1C[C@@H](OS(=O)(=O)c2ccc(C)cc2)CN1S(=O)(=O)c1ccc(C)cc1 |
| 61.3 | 0.04 | COC(=O)[C@@H]1C[C@@H](OS(=O)(=O)c2ccc(C)cc2)CN1S(=O)(=O)c1ccccc1 |
| 28.4 | 0.7 | COC(=O)[C@@H]1C[C@@H](OS(=O)(=O)c2ccccc2)CN1S(C)(=O)=O |
| 47.3 | 0.01 | COC(=O)[C@@H]1C[C@@H](OS(=O)(=O)c2ccccc2)CN1S(=O)(=O)c1ccccc1 |
| 135 | 0.09 | COC(=O)[C@@H]1C[C@@H](OC(=O)/C=C/c2ccccc2)CN1S(=O)(=O)c1ccccc1 |
| 31.6 | 8.9 | COC(=O)[C@@H]1C[C@@H](OS(C)(=O)=O)CN1S(C)(=O)=O |
| 169 | 0.04 | COC(=O)[C@@H]1C[C@@H](OC(=O)/C=C/c2ccccc2)CN1S(=O)(=O)c1ccc(C)cc1 |
| 39.5 | 1.3 | COC(=O)[C@@H]1C[C@@H](OS(C)(=O)=O)CN1S(=O)(=O)c1ccccc1 |
| 41.4 | 0.2 | COC(=O)[C@@H]1C[C@@H](OS(C)(=O)=O)CN1S(=O)(=O)c1ccc(C)cc1 |
| 47.5 | 1.5 | COC(=O)[C@@H]1C[C@@H](OC(=O)c2ccc(Cl)cc2)CN1S(C)(=O)=O |
| 43.8 | 3.5 | COC(=O)[C@@H]1C[C@@H](OC(=O)c2ccccc2)CN1S(=O)(=O)c1ccccc1 |

Source: ChEMBL document CHEMBL1140058, “Synthesis of new sulfonyl pyrrolidine derivatives as matrix metalloproteinase inhibitors” (Bioorg Med Chem, 2008)
